Laboratory results published in ChEMBL document CHEMBL4400568, “The design of 1,4-naphthoquinone derivatives and mechanisms underlying apoptosis induction through ROS-dependent MAPK/Akt/STAT3 pathways in human lung cancer cells” (Bioorg Med Chem, 2019).
The source made the active and inactive calls. No cut-off for these calls is given here.

Assays:
[1] = tested on: A549; assay: Induction of ROS generation in human A549 cells assessed as intracellular ROS level at 3 uM after 12 hrs by DCFH-DA staining-based flow cytometric analysis (reference value: 51.8%); format: functional
Outline: (§1)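 A549 cells loaded with DCFH-DA (10 μM per legend) for 30 min, then exposed to 3 μM at 37°C for 3, 6, 12 or 24 h. After two PBS washes, intracellular fluorescence is quantified by flow cytometry. Three independent experiments, mean ± SD.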

[2] = tested on: A549; assay: Induction of apoptosis in human A549 cells assessed as cell shrinkage at 3 uM by Annexin V-FITC/propidium iodide staining-based flow cytometric analysis; format: functional; conditions: TDE = time-dependent effect
[3] = tested on: A549; assay: Cell cycle arrest in human A549 cells assessed as accumulation of cells at G1 phase at 3 uM after 24 hrs by propidium iodide staining-based flow cytometric analysis (reference value: 57.65%); format: functional
[4] = tested on: A549; assay: Induction of apoptosis in human A549 cells assessed as increase in cleaved PARP at 3 uM measured after 24 hrs in presence of NAC by Western blot analysis; format: functional, cell-based
Outline: (§2)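 A549 cells exposed to 3 μM for 3, 6, 12 or 24 h; where NAC is used, 10 mM NAC is added 30 min before 24 h treatment. Lysate protein (30 μg) is run on 12% SDS-PAGE, blotted to nitrocellulose, blocked in 5% milk, primary antibody overnight at 4°C, then HRP anti-IgG. β-actin loading control; densitometry; three independent experiments, mean ± SD.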

[5] = tested on: A549; assay: Cell cycle arrest in human A549 cells assessed as accumulation of cells at G1 phase at 3 uM after 6 hrs by propidium iodide staining-based flow cytometric analysis (reference value: 57.65%); format: functional
[6] = tested on: A549; assay: Inhibition of ERK in human A549 cells assessed as decrease in STAT3 phosphorylation at 3 uM after 3 to 24 hrs by Western blot analysis; format: cell-based
Outline: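 A549 cells exposed to 3 μM for 3, 6, 12 or 24 h. Lysate protein (30 μg) run on 12% SDS-PAGE and blotted to nitrocellulose. Membranes blocked in 5% skim milk, primary antibodies at 4°C overnight, then HRP anti-IgG secondary for 1 h at room temperature. β-actin was the internal control. Bands quantified by densitometry; three independent experiments, mean ± SD.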

[7] = tested on: A549; assay: Induction of ROS generation in human A549 cells at 3 uM by DCFH-DA staining-based flow cytometric analysis; format: functional, cell-based; conditions: TDE = time-dependent effect; outline: as §1
[8] = tested on: A549; assay: Induction of apoptosis in human A549 cells assessed as decrease in Bcl-2 expression at 3 uM after 24 hrs by Western blot analysis; format: functional, cell-based; outline: as §2
[9] = tested on: A549; assay: Cell cycle arrest in human A549 cells assessed as increase in p27 levels at 3 uM by Western blot analysis; format: functional, cell-based; conditions: TDE = time-dependent effect; outline: as §2
[10] = tested on: A549; assay: Induction of apoptosis in human A549 cells assessed as apoptotic morphological changes at 3 uM by Annexin V-FITC/propidium iodide staining-based flow cytometric analysis; format: functional, cell-based; conditions: TDE = time-dependent effect
[11] = tested on: A549; assay: Induction of apoptosis in human A549 cells assessed as late apoptotic cells at 3 uM after 24 hrs by Annexin V-FITC/propidium iodide staining-based flow cytometric analysis (reference value: 4.52%); format: functional
[12] = tested on: A549; assay: Cell cycle arrest in human A549 cells assessed as accumulation of cells at S phase at 3 uM after 24 hrs by propidium iodide staining-based flow cytometric analysis (reference value: 13.85%); format: functional
[13] = tested on: IMR-90; assay: Cytotoxicity against human IMR90 cells assessed as reduction in cell viability after 24 hrs by MTT assay; format: cell-based; conditions: imr-90, 24 h
Outline: (§3)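 Log-phase cells seeded at 1 × 10⁴ per well. Lung cancer lines (A549, NCI-H23, NCI-H460) and normal lines (IMR-90, QSG-7701, HEK-293A) each exposed to 1, 3, 10, 30 and 100 μM for 24 h. MTT (5 mg/mL stock) added for 2 h at 37°C, formazan dissolved in DMSO, absorbance read at 490 nm. Three independent experiments, mean ± SD.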

[14] = tested on: NCI-H460; assay: Cytotoxicity against human NCI-H460 cells assessed as reduction in cell viability after 24 hrs by MTT assay; format: functional, cell-based; outline: as §3
[15] = tested on: A549; assay: Cell cycle arrest in human A549 cells assessed as decrease in CDK4/6 levels at 3 uM by Western blot analysis; format: functional, cell-based; conditions: TDE = time-dependent effect; outline: as §2
[16] = tested on: A549; assay: Induction of apoptosis in human A549 cells assessed as early apoptotic cells at 3 uM in presence of NAC by Annexin V-FITC/propidium iodide staining-based flow cytometric analysis (reference value: 5.31%); format: functional
[17] = target: T1, c-Jun N-terminal kinase, JNK (Homo sapiens) (UniProt P45983+P53779+P45984); assay: Activation of JNK phosphorylation in human A549 cells at 3 uM after 24 hrs in presence of NAC by Western blot analysis; format: cell-based; outline: as §2
[18] = target: RAC-alpha serine/threonine-protein kinase (Homo sapiens) (UniProt P31749); assay: Modulation of AKT in human A549 cells assessed as increase in p27 levels measured after 24 hrs in presence of Akt inhibitor-LY10249 by Western blot analysis; format: cell-based
Outline: (§4)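 A549 cells pre-incubated for 30 min with 12.1 μM kinase inhibitor: SB203580 (p38), SP600125 (JNK), FR180204 (ERK) or LY10249 (Akt). Compound treatment followed for 24 h. Lysates (30 μg protein) analysed by 12% SDS-PAGE and nitrocellulose immunoblot with HRP detection. Three independent experiments, mean ± SD.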

[19] = tested on: A549; assay: Cell cycle arrest in human A549 cells assessed as decrease in cyclinD1/E levels at 3 uM by Western blot analysis; format: functional, cell-based; conditions: TDE = time-dependent effect; outline: as §2
[20] = target: RAC-alpha serine/threonine-protein kinase (Homo sapiens) (UniProt P31749); assay: Modulation of AKT in human A549 cells assessed as decrease in CDK6 levels measured after 24 hrs in presence of Akt inhibitor-LY10249 by Western blot analysis; format: cell-based; outline: as §4
[21] = Cytotoxicity against HEK293A cells assessed as reduction in cell viability after 24 hrs by MTT assay; format: cell-based; conditions: human, hek293-a; outline: as §3
[22] = tested on: A549; assay: Induction of apoptosis in human A549 cells assessed as increase in cleaved PARP expression at 3 uM by Western blot analysis; format: functional, cell-based; conditions: TDE = time-dependent effect; outline: as §2
[23] = target: T2, MAP kinase p38 (Homo sapiens) (UniProt O15264+Q15759+Q16539+P53778); assay: Activation of p38 phosphorylation in human A549 cells at 3 uM after 3 to 24 hrs by Western blot analysis; format: cell-based; outline: as §2
[24] = target: T1, c-Jun N-terminal kinase, JNK (Homo sapiens); assay: Modulation of JNK in human A549 cells assessed as increase in cleaved caspase-3 measured after 24 hrs in presence of JNK inhibitor-SP600125 by Western blot analysis; format: cell-based
[25] = tested on: A549; assay: Cell cycle arrest in human A549 cells assessed as accumulation of cells at G2 phase at 3 uM after 12 hrs by propidium iodide staining-based flow cytometric analysis (reference value: 24.02%); format: functional
[26] = tested on: A549; assay: Cell cycle arrest in human A549 cells assessed as accumulation of cells at G2 phase at 3 uM after 3 hrs by propidium iodide staining-based flow cytometric analysis (reference value: 24.02%); format: functional
[27] = target: T2, MAP kinase p38 (Homo sapiens); assay: Activation of p38 phosphorylation in human A549 cells at 3 uM after 24 hrs in presence of NAC by Western blot analysis; format: cell-based; outline: as §2
[28] = target: T1, c-Jun N-terminal kinase, JNK (Homo sapiens); assay: Activation of JNK phosphorylation in human A549 cells at 3 uM after 3 to 24 hrs by Western blot analysis; format: cell-based; outline: as §2

Sequence of RAC-alpha serine/threonine-protein kinase (Homo sapiens) (P31749 whole entry): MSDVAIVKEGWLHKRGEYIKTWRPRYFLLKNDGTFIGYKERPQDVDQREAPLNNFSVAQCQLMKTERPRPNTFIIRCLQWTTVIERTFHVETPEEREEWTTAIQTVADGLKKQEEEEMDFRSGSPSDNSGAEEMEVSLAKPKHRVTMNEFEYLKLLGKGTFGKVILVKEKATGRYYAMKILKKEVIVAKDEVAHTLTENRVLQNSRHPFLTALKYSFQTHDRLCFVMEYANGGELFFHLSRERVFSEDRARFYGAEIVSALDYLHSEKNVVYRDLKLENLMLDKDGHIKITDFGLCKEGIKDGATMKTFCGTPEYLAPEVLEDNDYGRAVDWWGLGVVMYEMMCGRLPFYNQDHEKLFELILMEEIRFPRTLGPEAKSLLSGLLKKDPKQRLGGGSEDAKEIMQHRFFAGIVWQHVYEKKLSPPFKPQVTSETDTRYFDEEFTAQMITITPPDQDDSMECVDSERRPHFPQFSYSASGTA

Structure (SMILES) | Activity [1] [%] | Activity [2] | Activity [3] [%] | Activity [4] | Activity [5] [%] | inhibition [6] | Activity [7] | Activity [8] | Activity [9] | Activity [10] | Activity [11] | Activity [12] [%] | Activity [13] | Activity [14] | Activity [15] | Activity [16] [%] | Activity [17] | Activity [18] | Activity [19] | Activity [20] | further results
CCCCCCCCCS(=O)(=O)C12OC1C(=O)c1c(OC)ccc(OC)c1C2=O (stereo unspecified) | 62.75 | Tde | 71.38 | inactive | 65.95 | Active | Tde | Active | Tde | Tde | 1.89 - 12.93% | 6.03 | Non-Toxic | Active | Tde | 15.06 | inactive | Active | Tde | Active | Activity [21]: Non-Toxic; Activity [22]: Tde; Activity [23]: Active; Activity [24]: inactive; Activity [25]: 20.99%; Activity [26]: 26.58%; Activity [27]: inactive; Activity [28]: Active
CCCS(=O)(=O)C12OC1C(=O)c1c(OC)ccc(OC)c1C2=O (stereo unspecified) | 68.59 | Tde | 72.02 | inactive | 66.13 | Active | Tde | Active | Tde | Tde | 6.31 - 8.05% | 7.41 | Non-Toxic | Active | Tde | 17.94 | inactive | Active | Tde | Active | Activity [21]: Non-Toxic; Activity [22]: Tde; Activity [23]: Active; Activity [24]: inactive; Activity [25]: 17.49%; Activity [26]: 23.47%; Activity [27]: inactive; Activity [28]: Active
